Assay results collected from several papers.
Lines come from different studies, so protocols differ.
Target: 5-hydroxytryptamine receptor 1A (HTR1A, Homo sapiens, UniProt P08908)
Residues used in one study (P08908 1-422): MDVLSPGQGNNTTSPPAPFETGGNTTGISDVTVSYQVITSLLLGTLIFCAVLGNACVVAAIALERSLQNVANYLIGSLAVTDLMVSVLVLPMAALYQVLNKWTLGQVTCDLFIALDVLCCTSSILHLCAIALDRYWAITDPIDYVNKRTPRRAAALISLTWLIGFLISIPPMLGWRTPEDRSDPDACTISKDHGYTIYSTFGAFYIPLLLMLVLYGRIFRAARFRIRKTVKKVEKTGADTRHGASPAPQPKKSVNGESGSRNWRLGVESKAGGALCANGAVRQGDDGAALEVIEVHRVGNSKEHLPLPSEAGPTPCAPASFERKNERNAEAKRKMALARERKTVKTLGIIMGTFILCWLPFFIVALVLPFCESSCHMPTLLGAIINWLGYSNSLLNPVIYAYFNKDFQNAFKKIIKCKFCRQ

CN(C)C(=O)N[C@H]1CC[C@H](CCN2CCN(c3cccc(Cl)c3Cl)CC2)CC1 — Emax (cAMP, agonist, TR-FRET; CHO): 95%
CCN(CC)CCCC[C@H](NC(=O)[C@H](CC(C)C)NC(=O)[C@H](C)NC(=O)[C@H](Cc1ccccc1)NC(=O)c1ccc(C(C)(C)C)cc1)C(=O)N[C@@H](CO)C(=O)OC — remaining binding (ligand displacement, radioligand; 10 µM): 81.3%
CCNCCc1c[nH]c2ccc(OC)cc12 — Emax (calcium signal, agonist): ~70%
COCCc1ccc(-c2c(C)nc3c(N4CCOCC4)ccnn23)cn1 — inhibition (ligand displacement; 10 µM): 22.9%
COCc1c(-c2cc3cc(C)cc(OC)c3s2)c2c(N)ncnn2c1CN1CCNC(=O)C1 — inhibition (ligand displacement, radioligand; 10 µM): 8%
Clc1ccc2c(C3CCN(CCc4c[nH]c5ccccc45)CC3)c[nH]c2c1 — inhibition (ligand displacement, radioligand; 10 µM): 99%
CC(C)N1CCC[C@H]1CNC(=O)c1cn(C2CCCC2)c(=O)c2c1c1ccccc1n2C — inhibition (ligand displacement, radioligand; 10 µM): 3%
CNC(=O)Nc1ccc2c(c1)[C@]1(CC2)OC(=O)N(CC(=O)N(Cc2ccc(F)cc2)[C@@H](C)C(F)(F)F)C1=O — inhibition (ligand displacement; 10 µM): 4.17%
